Target: human GPR68 (Homo sapiens, UniProt Q15743)
Assay: GloSensor cAMP assay, proton-mediated Gs-cAMP production at human GPR68
Format: cell-based
Settings: for Δ: difference of Log(αβ/KB) from that of 1; for Δ / −Log (KB) / Log (αβ/KB): human GPR68; for Log (α): affinity cooperativity; for Log (α) / Log (β): human GPR68, HEK293T, Gs-cAMP; for Log (α) / −Log (KB) / Log (αβ/KB) / Log (β): mean ± SEM; for −Log (KB): allosteric binding affinity from functional assay; for Log (αβ/KB): allosteric index; for Log (β): efficacy cooperativity
Method in brief: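 HEK293T cells were transiently transfected with receptor and GloSensor cAMP plasmids, overnight (16–20 h). Cells were plated on poly-L-Lys in DMEM + 1% dFBS for 6–24 h, then loaded with 3.5 mM luciferin (HBSS, 20 mM TAPS, pH 8.40) for 1 h at 37 °C. Drug was applied in Ca/Mg-free HBSS pH buffers (MES 5.60–6.70, HEPES 6.80–8.20, TAPS 8.30–8.60) with 10 μM Ro 20-1724. Luminescence was read at 20–30 min.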

human GPR68, sequence (Q15743 whole entry): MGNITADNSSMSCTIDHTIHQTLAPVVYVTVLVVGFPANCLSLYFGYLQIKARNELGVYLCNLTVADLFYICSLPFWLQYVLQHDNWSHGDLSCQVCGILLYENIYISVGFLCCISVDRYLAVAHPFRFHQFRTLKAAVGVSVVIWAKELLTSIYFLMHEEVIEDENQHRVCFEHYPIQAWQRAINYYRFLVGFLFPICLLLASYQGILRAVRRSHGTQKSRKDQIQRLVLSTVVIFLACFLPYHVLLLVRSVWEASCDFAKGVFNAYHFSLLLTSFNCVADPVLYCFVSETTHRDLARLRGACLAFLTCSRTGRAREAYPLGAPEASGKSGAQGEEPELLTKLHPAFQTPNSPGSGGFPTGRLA

Kb [µM] | Δ | Log (α) | −Log (KB) | Log (αβ/KB) | Log (β) | SMILES
77.6 | −0.19 |  |  |  |  | COc1ccccc1CNc1nc(N)nc(-c2c(F)cccc2CO)n1 [Compound 70, (2-(4-Amino-6-((2-methoxybenzyl)amino)-1,3,5-triazin-2-yl)-3-fluorophenyl)methanol]
102 | −0.54 |  |  |  |  | COc1ccc(CO)c(-c2nc(N)nc(NCc3ccccc3)n2)c1 [Compound 31, (2-(4-Amino-6-(benzylamino)-1,3,5-triazin-2-yl)-4-methoxyphenyl)methanol]
21.4 | 0.53 |  |  |  |  | Nc1nc(NCCCc2ccc(Oc3ccccc3)cc2)nc(-c2ccccc2CO)n1 [Compound 65, (2-(4-Amino-6-((3-(4-phenoxyphenyl)propyl)amino)-1,3,5-triazin-2-yl)phenyl)methanol]
10 | 0.59 |  |  |  |  | Nc1nc(NCCc2ccc(Oc3ccccc3)cc2)nc(-c2ccccc2CO)n1 [Compound 64, (2-(4-Amino-6-((4-phenoxyphenethyl)amino)-1,3,5-triazin-2-yl)-phenyl)methanol]
10.7 | 0.59 |  |  |  |  | Nc1nc(NCc2cccc(Cl)c2)nc(-c2ccccc2CO)n1 [Compound 45, (2-(4-Amino-6-((3-chlorobenzyl)amino)-1,3,5-triazin-2-yl)-phenyl)methanol]
 | Weak PAM | Weak PAM | Weak PAM | Weak PAM | Weak PAM | Nc1cc(-c2ccccc2CO)nc(NCc2ccccc2)n1 [Compound 10, (2-(6-Amino-2-(benzylamino)pyrimidin-4-yl)phenyl)methanol]
 | Weak PAM | Weak PAM | Weak PAM | Weak PAM | Weak PAM | Cc1ccccc1-c1nc(N)nc(NCc2ccccc2)n1 [Compound 14, N^2-Benzyl-6-(o-tolyl)-1,3,5-triazine-2,4-diamine]
 | Weak PAM | Weak PAM | Weak PAM | Weak PAM | Weak PAM | CC(=O)c1ccccc1-c1nc(N)nc(NCc2ccccc2)n1 [Compound 15, 1-(2-(4-Amino-6-(benzylamino)-1,3,5-triazin-2-yl)phenyl)ethan-1-one]
97.7 | −0.45 |  |  |  |  | Nc1nc(NCc2ccccc2)nc(-c2cccc(F)c2CO)n1 [Compound 22, (2-(4-Amino-6-(benzylamino)-1,3,5-triazin-2-yl)-6-fluorophenyl)-methanol]
138 | −0.30 |  |  |  |  | NCc1ccccc1-c1nc(N)nc(NCc2ccccc2)n1 [Compound 18, 6-(2-(Aminomethyl)phenyl)-N^2-benzyl-1,3,5-triazine-2,4-diamine]
8.51 | 0.46 |  |  |  |  | Nc1nc(NCc2ccc(OC3CC3)cc2)nc(-c2ccccc2CO)n1 [Compound 58, (2-(4-Amino-6-((4-cyclopropoxybenzyl)amino)-1,3,5-triazin-2-yl)phenyl)methanol]
39.8 | 0.26 |  |  |  |  | Cc1cccc(CNc2nc(N)nc(-c3ccccc3CO)n2)c1 [Compound 51, (2-(4-Amino-6-((3-methylbenzyl)amino)-1,3,5-triazin-2-yl)-phenyl)methanol]
7.76 | 0.76 |  |  |  |  | Nc1nc(NCc2cccc(C(F)(F)F)c2)nc(-c2ccccc2CO)n1 [Compound 48, (2-(4-Amino-6-((3-(trifluoromethyl)benzyl)amino)-1,3,5-triazin-2-yl)phenyl)methanol]
77.6 | −0.09 |  |  |  |  | COc1cccc(CNc2nc(N)nc(-c3ccccc3CO)n2)c1 [Compound 54, (2-(4-Amino-6-((3-methoxybenzyl)amino)-1,3,5-triazin-2-yl)-phenyl)methanol]
12.3 | 0.43 |  |  |  |  | CC(C)Oc1ccc(-c2nc(N)nc(NCc3ccccc3)n2)c(CO)c1 [Compound 38, (2-(4-Amino-6-(benzylamino)-1,3,5-triazin-2-yl)-5-isopropoxyphenyl)methanol]
91.2 | 0.03 |  |  |  |  | Nc1nc(NCCCCc2ccccc2)nc(-c2c(F)cccc2CO)n1 [Compound 74, (2-(4-Amino-6-((4-phenylbutyl)amino)-1,3,5-triazin-2-yl)-3-fluorophenyl)methanol]
102 | −0.28 |  |  |  |  | COc1ccccc1CNc1nc(N)nc(-c2ccccc2CO)n1 [Compound 53, (2-(4-Amino-6-((2-methoxybenzyl)amino)-1,3,5-triazin-2-yl)-phenyl)methanol]
 | Weak PAM | Weak PAM | Weak PAM | Weak PAM | Weak PAM | CC(O)c1ccccc1-c1nc(N)nc(NCc2ccccc2)n1 (stereo not shown) [Compound 16, 1-(2-(4-Amino-6-(benzylamino)-1,3,5-triazin-2-yl)phenyl)ethan-1-ol]
9.33 | 0.79 |  |  |  |  | Nc1nc(NCc2ccc(C(F)(F)F)cc2)nc(-c2ccccc2CO)n1 [Compound 49, (2-(4-Amino-6-((4-(trifluoromethyl)benzyl)amino)-1,3,5-triazin-2-yl)phenyl)methanol]

Kb [µM] | Δ | Log (α) | −Log (KB) | Log (αβ/KB) | Log (β) | SMILES
30.9 | 0.05 |  |  |  |  | CNc1nc(NCc2ccccc2)nc(-c2ccccc2CO)n1 [Compound 5]
120 | −0.27 |  |  |  |  | Nc1nc(Nc2ccccc2)nc(-c2ccccc2CO)n1 [Compound 60, (2-(4-Amino-6-(phenylamino)-1,3,5-triazin-2-yl)phenyl)-methanol]
8.91 | 0.65 |  |  |  |  | Nc1nc(NCc2ccccc2C(F)(F)F)nc(-c2ccccc2CO)n1 [Compound 47, (2-(4-Amino-6-((2-(trifluoromethyl)benzyl)amino)-1,3,5-triazin-2-yl)phenyl)methanol]
8.51 | 0.63 |  |  |  |  | Nc1nc(NCc2ccccc2Cl)nc(-c2ccccc2CO)n1 [Compound 44, (2-(4-Amino-6-((2-chlorobenzyl)amino)-1,3,5-triazin-2-yl)-phenyl)methanol]
32.4 | 0.47 |  |  |  |  | Nc1nc(NCc2ccccc2)nc(-c2cc(Cl)ccc2CO)n1 [Compound 27, (2-(4-Amino-6-(benzylamino)-1,3,5-triazin-2-yl)-4-chlorophenyl)methanol]
42.7 | 0.03 |  |  |  |  | CCOc1ccc(-c2nc(N)nc(NCc3ccccc3)n2)c(CO)c1 [Compound 37, (2-(4-Amino-6-(benzylamino)-1,3,5-triazin-2-yl)-5-ethoxyphenyl)methanol]
75.9 | −0.34 |  |  |  |  | COc1ccc(-c2nc(N)nc(NCc3ccccc3)n2)c(CO)c1 [Compound 30]
20 | 0.26 |  |  |  |  | Cc1ccccc1CNc1nc(N)nc(-c2ccccc2CO)n1 [Compound 50, (2-(4-Amino-6-((2-methylbenzyl)amino)-1,3,5-triazin-2-yl)-phenyl)methanol]
 | Inactive | Inactive | Inactive | Inactive | Inactive | Nc1nc(NCc2ccccc2)nc(-c2ccccc2)n1 [Compound 13, N^2-Benzyl-6-phenyl-1,3,5-triazine-2,4-diamine]
 | Weak PAM | Weak PAM | Weak PAM | Weak PAM | Weak PAM | CNCc1ccccc1-c1nc(N)nc(NCc2ccccc2)n1 [Compound 19, N^2-Benzyl-6-(2-((methylamino)methyl)phenyl)-1,3,5-triazine-2,4-diamine]
10.5 | 0.83 |  |  |  |  | Nc1nc(NCCCCc2ccccc2)nc(-c2cc(Cl)ccc2CO)n1 [Compound 79, (2-(4-Amino-6-((4-phenylbutyl)amino)-1,3,5-triazin-2-yl)-4-chlorophenyl)methanol]
31.6 | 0.31 |  |  |  |  | Nc1nc(NCCc2ccccc2)nc(-c2ccccc2CO)n1 [Compound 61]
35.5 | 0.24 |  |  |  |  | Nc1nc(NCc2ccc(F)cc2)nc(-c2c(F)cccc2CO)n1 [Compound 68, (2-(4-Amino-6-((4-fluorobenzyl)amino)-1,3,5-triazin-2-yl)-3-fluorophenyl)methanol]
69.2 | −0.45 |  |  |  |  | COc1cccc(-c2nc(N)nc(NCc3ccccc3)n2)c1CO [Compound 29, (2-(4-Amino-6-(benzylamino)-1,3,5-triazin-2-yl)-6-methoxyphenyl)methanol]
33.9 | 0.36 |  |  |  |  | Nc1nc(NCCCc2ccccc2)nc(-c2c(F)cccc2CO)n1 [Compound 73, (2-(4-Amino-6-((3-phenylpropyl)amino)-1,3,5-triazin-2-yl)-3-fluorophenyl)methanol]
37.2 | 0.25 |  |  |  |  | Nc1nc(NCc2ccccc2)nc(-c2c(Cl)cccc2CO)n1 [Compound 28, (2-(4-Amino-6-(benzylamino)-1,3,5-triazin-2-yl)-3-chlorophenyl)methanol]
26.3 | 0.38 |  |  |  |  | Nc1nc(NCc2ccccc2)nc(-c2cc(F)ccc2CO)n1 [Compound 24, (2-(4-Amino-6-(benzylamino)-1,3,5-triazin-2-yl)-4-fluorophenyl)-methanol]
26.3 | 0.15 |  |  |  |  | Nc1nc(NCc2ccccc2)nc(-c2ccc(F)cc2CO)n1 [Compound 23, (2-(4-Amino-6-(benzylamino)-1,3,5-triazin-2-yl)-5-fluorophenyl)-methanol]
23.4 | 0.03 |  |  |  |  | CCNc1nc(NCc2ccccc2)nc(-c2ccccc2CO)n1 [Compound 6, (2-(4-(Benzylamino)-6-(ethylamino)-1,3,5-triazin-2-yl)phenyl)-methanol]

From PMC6923801 (Journal of medicinal chemistry, 2019)
